Assay results published in ChEMBL document CHEMBL5030567, “Macrocyclic Inhibitors of HGF-Activating Serine Proteases Overcome Resistance to Receptor Tyrosine Kinase Inhibitors and Block Lung Cancer Progression” (J Med Chem, 2021).
The source made the active and inactive calls. No cut-off for these calls is given here. Numbered stars: 1 amine (or outer) side, 2 acyl side, 3 side chain; on linkers, the order of the positions; unused ones are H or OH. Square brackets hold non-standard residues; d marks the D form. Peptide text beside a SMILES is read from it. X1 = N=C(N)NCCC[C@H](N[*:1])C(=O)c1nc2ccc(C(=O)[*:2])cc2s1

Columns and labels:
NCI-H596 = assay: Inhibition of pro-HGF stimulated cell growth in human H596 cells at 10 uM by ELISA; format: functional, cell-based
[1] = target: T1, Suppressor of tumorigenicity 14 protein (Homo sapiens, UniProt Q9Y5Y6); assay: Inhibition of recombinant human N-terminal met-His6-tagged matriptase catalytic domain (Gly596 to Val855 residues) expressed in Escherichia coli using Boc-QAR-AMC as substrate preincubated for 30 mins followed by substrate addition by fluorescence based assay
T1 sequence (Q9Y5Y6 whole entry): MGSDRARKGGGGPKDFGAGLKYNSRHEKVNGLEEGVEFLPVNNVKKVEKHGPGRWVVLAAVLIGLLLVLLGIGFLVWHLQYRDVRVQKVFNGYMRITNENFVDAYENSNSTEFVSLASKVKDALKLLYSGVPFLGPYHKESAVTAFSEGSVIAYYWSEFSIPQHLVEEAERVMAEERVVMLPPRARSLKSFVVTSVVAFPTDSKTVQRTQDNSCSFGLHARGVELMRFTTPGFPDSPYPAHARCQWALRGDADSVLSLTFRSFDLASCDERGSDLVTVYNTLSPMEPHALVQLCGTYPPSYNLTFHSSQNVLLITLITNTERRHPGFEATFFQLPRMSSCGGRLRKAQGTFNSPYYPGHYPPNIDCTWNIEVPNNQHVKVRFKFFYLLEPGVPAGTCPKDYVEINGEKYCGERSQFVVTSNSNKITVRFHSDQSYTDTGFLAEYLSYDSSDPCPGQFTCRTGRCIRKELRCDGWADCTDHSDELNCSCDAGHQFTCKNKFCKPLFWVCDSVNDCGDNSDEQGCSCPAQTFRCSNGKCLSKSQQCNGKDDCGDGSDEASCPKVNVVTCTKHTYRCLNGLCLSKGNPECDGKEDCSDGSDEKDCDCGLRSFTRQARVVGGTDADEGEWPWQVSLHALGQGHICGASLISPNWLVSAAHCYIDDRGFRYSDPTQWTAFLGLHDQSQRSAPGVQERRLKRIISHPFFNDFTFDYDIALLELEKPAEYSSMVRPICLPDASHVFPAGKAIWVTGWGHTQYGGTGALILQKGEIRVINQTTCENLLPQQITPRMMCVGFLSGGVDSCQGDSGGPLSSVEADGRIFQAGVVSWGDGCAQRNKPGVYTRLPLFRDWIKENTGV
In short: (§1)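 Inhibitor in 11-point serial dilution (0-20 µM final, 2% DMSO) pre-incubated 30 min at room temperature with enzyme in TNC buffer (25 mM Tris, 150 mM NaCl, 5 mM CaCl2, 0.01% Triton X-100, pH 8). […] Hepsin activated beforehand 24 h at 37°C. Fluorescence ex 380/em 460 nm kinetic; four-parameter fit of velocities; mean of three experiments.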

Prothrombin = Prothrombin (Homo sapiens, UniProt P00734); assay: Inhibition of recombinant thrombin (unknown origin) using D-Phe-Pip-Arg-pNA as substrate preincubated for 30 mins followed by substrate addition by chromogenic assay
HCC827 = assay: Cytotoxicity against human HCC827 cells assessed as reduction in cell viability at 0.1 to 1 uM after 72 hrs by crystal violet staining based assay; settings: dose 0.1-1 µM
[2] = Toxicity in NSG mouse at 100 mg/kg, ip administered daily for 7 days; format: organism-based; settings: in vivo, time 7 day
[3] = Half life in mouse plasma at 20 mg/kg, ip; format: ADME, organism-based; settings: in vivo, 20 mg/kg
Serine protease hepsin = Serine protease hepsin (Homo sapiens, UniProt P05981); assay: Inhibition of recombinant human C-terminal 10-His tagged hepsin (Arg45 to Leu417) expressed in mouse myeloma cells using Boc-QAR-AMC as substrate preincubated for 30 mins followed by substrate addition by fluorescence based assay; format: single protein; in short: as §1
Serine protease hepsin, sequence (P05981 1-162 limits assumed): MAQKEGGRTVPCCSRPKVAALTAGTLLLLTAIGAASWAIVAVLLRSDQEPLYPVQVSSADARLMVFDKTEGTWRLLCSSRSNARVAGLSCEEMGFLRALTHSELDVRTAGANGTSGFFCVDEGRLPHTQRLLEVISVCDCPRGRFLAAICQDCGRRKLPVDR
Serine protease hepsin, sequence (P05981 163-417 limits assumed): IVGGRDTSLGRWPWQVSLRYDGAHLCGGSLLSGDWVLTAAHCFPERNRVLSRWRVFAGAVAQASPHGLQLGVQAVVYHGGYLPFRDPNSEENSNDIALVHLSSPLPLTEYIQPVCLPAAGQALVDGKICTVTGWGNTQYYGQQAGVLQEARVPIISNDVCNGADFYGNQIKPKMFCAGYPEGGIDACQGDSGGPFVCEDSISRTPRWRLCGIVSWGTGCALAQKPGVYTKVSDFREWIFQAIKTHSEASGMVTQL

SMILES: CC(=O)N[C@@H](CO)C(=O)N[C@@H](CCCCN)C(=O)N[C@@H](CC(C)C)C(=O)N[C@@H](CCCNC(=N)N)C(=O)c1nc2ccc(C(=O)N[C@H](C(N)=O)C(C)C)cc2s1 (Ac-SKL[X1]V-NH2)
- inhibition (NCI-H596): Active
- IC50 [1]: 21 nM
- IC50 (Prothrombin): 9000 nM
- Activity (HCC827): inactive
- Activity [2]: Non-Toxic
- t1/2 [3]: 2 h
- IC50 (Serine protease hepsin): 0.38 nM
